Source: ChEMBL document CHEMBL3227929, “Synthesis and evaluation for diuretic activity of 1-substituted 6-chloro-5-sulfamylindolines” (1979)

Experiments:
Type in all cases: functional
Rattus norvegicus [1] = assay: Diuretic activity in Wistar rat assessed as volume of excreted urine at 50 mg/kg, po measured after 0 to 5 hrs relative to urea-treated control
How it was run: (§1)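 Female Wistar rats (150-200 g), groups of six, fasted 16 h, dosed orally at 50 mg/kg in 1% saline (15 mL/kg). Housed singly in metabolic cages with water ad libitum. Urine collected 0-5 h and 5-24 h. Na+ and K+ measured by flame photometry as mean mequiv, volume as mean mL. Each expressed as a ratio to a urea group (1000 mg/kg) run alongside vehicle control.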

Rattus norvegicus [2] = assay: Diuretic activity in Wistar rat assessed as sodium level in excreted urine at 50 mg/kg, po measured after 0 to 5 hrs by flame photometric analysis relative to urea-treated control; how it was run: as §1
Rattus norvegicus [3] = assay: Diuretic activity in Wistar rat assessed as potassium level in excreted urine at 50 mg/kg, po measured after 0 to 5 hrs by flame photometric analysis relative to urea-treated control; how it was run: as §1
Rattus norvegicus [4] = assay: Diuretic activity in Wistar rat assessed as volume of excreted urine at 50 mg/kg, po measured after 5 to 24 hrs relative to urea-treated control; how it was run: as §1
Rattus norvegicus [5] = assay: Diuretic activity in Wistar rat assessed as sodium level in excreted urine at 50 mg/kg, po measured after 5 to 24 hrs by flame photometric analysis relative to urea-treated control; how it was run: as §1
Rattus norvegicus [6] = assay: Diuretic activity in Wistar rat assessed as potassium level in excreted urine at 50 mg/kg, po measured after 5 to 24 hrs by flame photometric analysis relative to urea-treated control; how it was run: as §1

| SMILES | Ratio (Rattus norvegicus [1]) | Ratio (Rattus norvegicus [2]) | Ratio (Rattus norvegicus [3]) | Ratio (Rattus norvegicus [4]) | Ratio (Rattus norvegicus [5]) | Ratio (Rattus norvegicus [6]) |
| --- | --- | --- | --- | --- | --- | --- |
| NS(=O)(=O)c1cc2c(cc1Cl)N(C(=O)c1ccccc1)CC2 | 0.83 | 0.79 | 0.41 | 0.85 | 1.08 | 1.1 |
| CCCC(=O)N1CCc2cc(S(N)(=O)=O)c(Cl)cc21 | 0.54 | 1.04 | 0.53 | 0.96 | 1.3 | 1.17 |
| CCCCN1CCc2cc(S(N)(=O)=O)c(Cl)cc21 | 0.7 | 0.98 | 0.78 | 0.9 | 1.15 | 1.06 |
| NS(=O)(=O)c1cc(C(=O)NN2CCc3cc(S(N)(=O)=O)c(Cl)cc32)ccc1Cl | 0.99 | 1.47 | 1.09 | 1.26 | 1.24 | 1.18 |
| NS(=O)(=O)c1cc2c(cc1Cl)N(Cc1ccco1)CC2 | 0.15 | 0.29 | 0.24 | 1 | 1.09 | 1.29 |
| NS(=O)(=O)c1cc2c(cc1Cl)N(Cc1ccccc1)CC2 | 0.77 | 1 | 0.73 | 1.8 | 1.3 | 1.2 |
| NS(=O)(=O)c1cc2c(cc1Cl)N(C(=O)c1ccco1)CC2 | 0.31 | 0.46 | 0.38 | 0.87 | 1.2 | 1.23 |
| CC(=O)N1CCc2cc(S(N)(=O)=O)c(Cl)cc21 | 0.53 | 0.63 | 0.53 | 0.72 | 1.09 | 1.1 |
| NS(=O)(=O)c1cc2c(cc1Cl)N=CNS2(=O)=O [CHLOROTHIAZIDE] | 1.3 | 1.9 | 1.5 | 1 | 1.1 | 1 |
| Cl.NS(=O)(=O)c1cc2c(cc1Cl)NCC2 | 0.62 | 0.95 | 0.76 | 0.94 | 1.02 | 0.83 |
| NS(=O)(=O)c1cc(C(=O)O)c(NCc2ccco2)cc1Cl [FUROSEMIDE] | 2.75 | 9.63 | 1.12 | 1.08 | 0.96 | 1.31 |
